Source: ChEMBL document CHEMBL3621052, “Small cyclic agonists of iron regulatory hormone hepcidin” (Bioorg Med Chem Lett, 2015)
The source made the active and inactive calls. The calls are words filed in the database; no cut-off is given here. Starred links: 1 amine or outer side, 2 acyl side, 3 side chain; linkers in the order of their positions; H or OH if unused. Positions of bridges follow the written chain, without caps; N, C: chain ends. Non-standard residues stand in square brackets, D forms with d. Residues, ends and D or L forms follow the SMILES beside them. ξ: configuration not given here. *: point of attachment. CH2CONHCH2CH2NHCOCH2 = O=C(C[*:1])NCCNC(=O)C[*:2]; Propanoyl(3,3-Ph2) = O=C(CC(c1ccccc1)c1ccccc1)*; Pyridine(2,6-diCH2) = c1cc(C[*:1])nc(C[*:2])c1; X2 = O=C(CC(c1ccccc1)(c1ccccc1)c1ccccc1)*; dDip = N[C@@H](C(=O)O)C(c1ccccc1)c1ccccc1; X5 = c1cc(Cc2cccc(C[*:2])c2)cc(C[*:1])c1; Dip = N[C@H](C(=O)O)C(c1ccccc1)c1ccccc1; X7 = c1cc(Oc2ccc(C[*:2])cc2)ccc1C[*:1]; TBMB = c1c(C[*:1])cc(C[*:3])cc1C[*:2]; mXylylene = c1cc(C[*:1])cc(C[*:2])c1; oXylylene = c1ccc(C[*:2])c(C[*:1])c1; NH(CH2CH2O)2CH2CH2NH2 = NCCOCCOCCN*; X6 = c1cc(C[*:1])c2c(C[*:2])cccc2c1; pXylylene = c1cc(C[*:2])ccc1C[*:1]; Palmitoyl = CCCCCCCCCCCCCCCC(=O)*; X4 = c1cc(CSCCN[*:2])cc(C[*:1])c1; X3 = O=S(=O)(CC[*:1])CC[*:2]; ξF = NC(Cc1ccccc1)C(=O)O; Mpa = O=C(O)CCS

biological target: T1, Ferroportin (Homo sapiens, UniProt Q9NP59); experiment: Agonist activity at GFP-fused human FPN transfected in HEK293 cells assessed as protein degradation after 24 hrs by flow cytometric analysis; format: cell-based
T1 sequence (Q9NP59 whole entry): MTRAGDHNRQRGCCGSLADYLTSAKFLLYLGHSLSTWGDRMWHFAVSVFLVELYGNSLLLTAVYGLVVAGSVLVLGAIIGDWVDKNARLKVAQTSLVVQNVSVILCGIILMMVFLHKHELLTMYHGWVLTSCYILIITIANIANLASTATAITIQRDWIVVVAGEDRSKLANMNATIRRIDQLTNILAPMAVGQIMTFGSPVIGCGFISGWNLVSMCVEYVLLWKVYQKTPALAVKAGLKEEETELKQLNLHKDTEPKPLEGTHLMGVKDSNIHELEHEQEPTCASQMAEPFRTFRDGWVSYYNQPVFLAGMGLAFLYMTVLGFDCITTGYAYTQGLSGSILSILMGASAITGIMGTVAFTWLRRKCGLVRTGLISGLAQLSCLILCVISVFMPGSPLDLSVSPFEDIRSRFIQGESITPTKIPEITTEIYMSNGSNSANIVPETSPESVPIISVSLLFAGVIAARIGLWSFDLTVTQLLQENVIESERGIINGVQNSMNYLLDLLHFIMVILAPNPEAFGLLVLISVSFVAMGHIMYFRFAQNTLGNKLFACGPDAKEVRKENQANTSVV
Outline: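 HEK293:TREX-Fpn-GFP cells (human ferroportin-GFP, doxycycline-inducible) plated on poly-D-lysine with 20 μM FAC, induced with 500 ng/mL doxycycline for 24 h, washed, then peptide-treated 24 h. Green fluorescence read by flow cytometry at 1 × 10^6 cells/mL, gated against uninduced cells. Activity expressed as fraction of hep25: 1 − [(Fx − Fhep25)/(Funtreated − Fhep25)]. 3–6 independent repeats.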

| SMILES | EC50 |
| --- | --- |
| C[C@@H](O)[C@H](NC(=O)CNCC(=O)O)C(=O)N[C@H]1CSCc2cccc(c2)CSC[C@@H](C(N)=O)NC(=O)[C@H](Cc2ccccc2)NC(=O)[C@H](CCCNC(=N)N)NC(=O)[C@H](CS)NC(=O)[C@H](CCCNC(=N)N)NC(=O)[C@@H]2CCCN2C(=O)[C@H](C(c2ccccc2)c2ccccc2)NC1=O | 75.1 nM |
| N=C(N)NCCC[C@@H]1NC(=O)[C@H](CS)NC(=O)[C@H](CCCNC(=N)N)NC(=O)[C@H](NC(=O)CC(c2ccccc2)c2ccccc2)CSCc2cccc(c2)CSCCNC(=O)[C@H](Cc2ccccc2)NC1=O | 269 nM |
| CC(=O)N[C@H]1CSCc2cccc(c2)Cc2cccc(c2)CSC[C@@H](C(N)=O)NC(=O)[C@H](Cc2ccccc2)NC(=O)[C@H](CCCNC(=N)N)NC(=O)[C@H](CS)NC(=O)[C@H](CCCNC(=N)N)NC(=O)[C@@H]2CCCN2C(=O)[C@H](Cc2ccccc2)NC1=O (Ac-CFPRCRFC-NH2; linker 1-8 via X5) | 517 nM |
| CCCCCCCCCCCCCCCC(=O)N[C@@H](C(=O)N[C@H]1CSCc2cccc(c2)CSCCNC(=O)[C@H](Cc2ccccc2)NC(=O)[C@H](CCCNC(=N)N)NC(=O)[C@H](CS)NC(=O)[C@H](CCCNC(=N)N)NC1=O)C(c1ccccc1)c1ccccc1 (Palmitoyl-[dDip]CRCRF; linker 2-C via X4) | 458 nM |
| CC(=O)N[C@H]1CSCc2cc3cc(c2)CSC[C@H](NC(=O)C(Cc2ccccc2)NC(=O)[C@H](CCCNC(=N)N)NC(=O)[C@H](CS)NC(=O)[C@H](CCCNC(=N)N)NC(=O)[C@@H]2CCCN2C(=O)[C@H](Cc2ccccc2)NC1=O)C(=O)N[C@@H](Cc1ccccc1)C(=O)N1CCC[C@H]1C(=O)N[C@@H](CCCNC(=N)N)C(=O)N[C@@H](CS)C(=O)N[C@@H](CCCNC(=N)N)C(=O)N[C@@H](Cc1ccccc1)C(=O)N[C@H](C(N)=O)CSC3 (some centres undefined) (Ac-CFPRCR[ξF]CFPRCRFC-NH2; linker 1-8-15 via TBMB) | > 600 nM |
| CCCCCCCCCCCCCCCC(=O)N[C@H](C(=O)N[C@H]1CSCc2cccc(c2)CSCCNC(=O)[C@H](Cc2ccccc2)NC(=O)[C@H](CCCNC(=N)N)NC(=O)[C@H](CS)NC(=O)[C@H](CCCNC(=N)N)NC1=O)C(c1ccccc1)c1ccccc1 (Palmitoyl-[Dip]CRCRF; linker 2-C via X4) | > 600 nM |
| CC(=O)N[C@H]1CSCc2cccc(c2)CSC[C@@H](C(N)=O)NC(=O)[C@H](Cc2ccccc2)NC(=O)[C@H](CCCNC(=N)N)NC(=O)[C@H](CS)NC(=O)[C@H](CCCNC(=N)N)NC(=O)[C@@H]2CCCN2C(=O)[C@H](Cc2ccccc2)NC1=O (Ac-CFPRCRFC-NH2; linker 1-8 via mXylylene) | 272 nM |
| N=C(N)NCCC[C@@H]1NC(=O)[C@@H](NC(=O)CC(c2ccccc2)(c2ccccc2)c2ccccc2)CSCc2cccc(c2)CSC[C@@H](C(N)=O)NC(=O)[C@H](Cc2ccccc2)NC(=O)[C@H](CCCNC(=N)N)NC(=O)[C@H](CS)NC1=O (X2-CRCRFC-NH2; linker 1-6 via mXylylene) | 113 nM |
| N=C(N)NCCC[C@@H]1NC(=O)[C@H](CS)NC(=O)[C@H](CCCNC(=N)N)NC(=O)[C@H](NC(=O)CC(c2ccccc2)c2ccccc2)CSCc2cccc(c2)CSC[C@@H](C(N)=O)NC(=O)[C@H](Cc2ccccc2)NC1=O ({Propanoyl(3,3-Ph2)}-[dC]RCRFC-NH2; linker 1-6 via mXylylene) | 335 nM |
| CC(=O)N[C@H]1CSCc2ccc(cc2)Oc2ccc(cc2)CSC[C@@H](C(N)=O)NC(=O)[C@H](Cc2ccccc2)NC(=O)[C@H](CCCNC(=N)N)NC(=O)[C@H](CS)NC(=O)[C@H](CCCNC(=N)N)NC(=O)[C@@H]2CCCN2C(=O)[C@H](Cc2ccccc2)NC1=O (Ac-CFPRCRFC-NH2; linker 1-8 via X7) | 477 nM |

The remaining lines, values ahead:

| EC50 | SMILES |
| --- | --- |
| 586 nM | CC(=O)N[C@H]1CSCc2ccc(cc2)CSC[C@@H](C(N)=O)NC(=O)[C@H](Cc2ccccc2)NC(=O)[C@H](CCCNC(=N)N)NC(=O)[C@H](CS)NC(=O)[C@H](CCCNC(=N)N)NC(=O)[C@@H]2CCCN2C(=O)[C@H](Cc2ccccc2)NC1=O (Ac-CFPRCRFC-NH2; linker 1-8 via pXylylene) |
| > 600 nM | CC(=O)N[C@H]1CSCc2cccc3cccc(c23)CSC[C@@H](C(N)=O)NC(=O)[C@H](Cc2ccccc2)NC(=O)[C@H](CCCNC(=N)N)NC(=O)[C@H](CS)NC(=O)[C@H](CCCNC(=N)N)NC(=O)[C@@H]2CCCN2C(=O)[C@H](Cc2ccccc2)NC1=O (Ac-CFPRCRFC-NH2; linker 1-8 via X6) |
| 92.3 nM | N=C(N)NCCC[C@@H]1NC(=O)[C@H](CS)NC(=O)[C@H](CCCNC(=N)N)NC(=O)[C@@H]2CCCN2C(=O)[C@H](C(c2ccccc2)c2ccccc2)NC(=O)CCSCc2cccc(c2)CSC[C@@H](C(=O)NCCOCCOCCN)NC(=O)[C@H](Cc2ccccc2)NC1=O ([Mpa][Dip]PRCRFC-{NH(CH2CH2O)2CH2CH2NH2}; linker 1-8 via mXylylene) |
| 54.3 nM | CC(=O)N[C@H]1CSCc2cccc(c2)CSC[C@@H](C(N)=O)NC(=O)[C@H](Cc2ccccc2)NC(=O)[C@H](CCCNC(=N)N)NC(=O)[C@H](CS)NC(=O)[C@H](CCCNC(=N)N)NC(=O)[C@@H]2CCCN2C(=O)[C@H](C(c2ccccc2)c2ccccc2)NC1=O (Ac-C[Dip]PRCRFC-NH2; linker 1-8 via mXylylene) |
| 165 nM | CC(=O)N[C@H]1CSCc2cccc(c2)CSC[C@@H](C(=O)NCCOCCOCCN)NC(=O)[C@H](Cc2ccccc2)NC(=O)[C@H](CCCNC(=N)N)NC(=O)[C@H](CS)NC(=O)[C@H](CCCNC(=N)N)NC(=O)[C@@H]2CCCN2C(=O)[C@H](C(c2ccccc2)c2ccccc2)NC1=O (Ac-C[Dip]PRCRFC-{NH(CH2CH2O)2CH2CH2NH2}; linker 1-8 via mXylylene) |
| > 600 nM | CC(=O)N[C@H]1CSCC(=O)NCCNC(=O)CSC[C@@H](C(N)=O)NC(=O)[C@H](Cc2ccccc2)NC(=O)[C@H](CCCNC(=N)N)NC(=O)[C@H](CS)NC(=O)[C@H](CCCNC(=N)N)NC(=O)[C@@H]2CCCN2C(=O)[C@H](Cc2ccccc2)NC1=O (Ac-CFPRCRFC-NH2; linker 1-8 via CH2CONHCH2CH2NHCOCH2) |
| > 600 nM | CC(=O)N[C@H]1CSCc2cccc(n2)CSC[C@@H](C(N)=O)NC(=O)[C@H](Cc2ccccc2)NC(=O)[C@H](CCCNC(=N)N)NC(=O)[C@H](CS)NC(=O)[C@H](CCCNC(=N)N)NC(=O)[C@@H]2CCCN2C(=O)[C@H](Cc2ccccc2)NC1=O (Ac-CFPRCRFC-NH2; linker 1-8 via Pyridine(2,6-diCH2)) |
| > 600 nM | CCCCCCCCCCCCCCCC(=O)N[C@H]1CSCc2cccc(c2)CSC[C@@H](C(N)=O)NC(=O)[C@H](Cc2ccccc2)NC(=O)[C@H](CCCNC(=N)N)NC(=O)[C@H](CS)NC(=O)[C@H](CCCNC(=N)N)NC(=O)[C@@H]2CCCN2C(=O)[C@H](C(c2ccccc2)c2ccccc2)NC1=O (Palmitoyl-C[Dip]PRCRFC-NH2; linker 1-8 via mXylylene) |
| 532 nM | C[C@@H](O)[C@H](NC(=O)CNCC(=O)O)C(=O)N[C@H]1CSCc2cccc(c2)CSC[C@@H](C(N)=O)NC(=O)[C@H](Cc2ccccc2)NC(=O)[C@H](CCCNC(=N)N)NC(=O)[C@H](CS)NC(=O)[C@H](CCCNC(=N)N)NC(=O)[C@@H]2CCCN2C(=O)[C@H](Cc2ccccc2)NC1=O |
| 369 nM | CCCCCCCCCCCCCCCC(=O)N[C@H]1CSCc2cccc(c2)CSCCNC(=O)[C@H](Cc2ccccc2)NC(=O)[C@H](CCCNC(=N)N)NC(=O)[C@H](CS)NC(=O)[C@H](CCCNC(=N)N)NC(=O)[C@@H]2CCCN2C(=O)[C@H](C(c2ccccc2)c2ccccc2)NC1=O (Palmitoyl-C[Dip]PRCRF; linker 1-C via X4) |
| > 600 nM | CC(=O)N[C@H]1CSCCS(=O)(=O)CCSC[C@@H](C(N)=O)NC(=O)[C@H](Cc2ccccc2)NC(=O)[C@H](CCCNC(=N)N)NC(=O)[C@H](CS)NC(=O)[C@H](CCCNC(=N)N)NC(=O)[C@@H]2CCCN2C(=O)[C@H](Cc2ccccc2)NC1=O (Ac-CFPRCRFC-NH2; linker 1-8 via X3) |
| 599 nM | CC(=O)N[C@H]1CSCc2ccccc2CSC[C@@H](C(N)=O)NC(=O)[C@H](Cc2ccccc2)NC(=O)[C@H](CCCNC(=N)N)NC(=O)[C@H](CS)NC(=O)[C@H](CCCNC(=N)N)NC(=O)[C@@H]2CCCN2C(=O)[C@H](Cc2ccccc2)NC1=O (Ac-CFPRCRFC-NH2; linker 1-8 via oXylylene) |

tested on: Mus musculus; experiment: Decrease in serum iron level in C57BL/6 mouse at 100 nmol, sc after 24 hrs by colorimetric analysis; format: functional, organism-based
Outline: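 C57BL/6 mice on NIH 31 diet (iron 336 mg/kg). Single subcutaneous injection of 50, 100 or 200 nmoles peptide in 100 μL PBS; controls received PBS alone. Killed at 24 h, serum from cardiac blood. Serum iron by colorimetric assay (microplate, 50 μL serum). Percent decrease versus mean of PBS-injected mice.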

| SMILES | Activity |
| --- | --- |
| CCCCCCCCCCCCCCCCNC(=O)CN(CC(N)=O)C(=O)CCCCCNC(=O)C[C@H](Cc1ccccc1)NC(=O)[C@H](CCCNC(=N)N)NC(=O)[C@H](CS)NC(=O)[C@H](CCCNC(=N)N)NC(=O)C[C@@H]1CCCN1C(=O)[C@@H](NC(=O)[C@H](Cc1c[nH]cn1)NC(=O)[C@@H](NC(=O)CNCC(=O)O)[C@@H](C)O)C(c1ccccc1)c1ccccc1 | Active |

tested on: Plasma; experiment: Metabolic stability in mouse plasma at 25 uM by LC/MS analysis; format: ADME, cell-free
Outline: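 Peptide from 10 mM DMSO stock added to fresh mouse plasma (final 25 μM), incubated at 37 °C. Samples (10 μL) taken at time-points and diluted into DMSO/ACN 1:1 with 0.1% TFA. Centrifuged 13000 rpm, 10 min. Supernatant analysed by triple-quadrupole LC/MS with NM4A-Me peptide as internal standard.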

| SMILES | Stability |
| --- | --- |
| CCCCCCCCCCCCCCCCNC(=O)CN(CC(N)=O)C(=O)CCCCCNC(=O)C[C@H](Cc1ccccc1)NC(=O)[C@H](CCCNC(=N)N)NC(=O)[C@H](CS)NC(=O)[C@H](CCCNC(=N)N)NC(=O)C[C@@H]1CCCN1C(=O)[C@@H](NC(=O)[C@H](Cc1c[nH]cn1)NC(=O)[C@@H](NC(=O)CNCC(=O)O)[C@@H](C)O)C(c1ccccc1)c1ccccc1 | Stable |
